# Assay outcomes deposited in PubChem by several laboratories.
# HSF1 inhib – HSF1 inhibition; activity change, negative = inhibition, % at 7.5 µM (by protocol); NIH3T3-HGL HSE-luciferase, MG132-induced, luminescence 8 h; active compounds read low; 300,000 compounds, 0.77% hits; AID 2098;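 active = more than half of replicate wells show activity change below -50%, luminescence cut by over half; inconclusive = some wells, but at most half, below -50%; inactive = no replicate well below -50%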;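 also: luciferase reports HSF-1 transcriptional activity via heat shock element; 0% = median of DMSO wells and -100% = zero luminescence signal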
# HSF-1 act – increases HSF-1 driven luciferase reporter signal; NIH3T3-HGL HSF-1 luciferase reporter, MG132, 8 h; 100% = twice DMSO control signal; activation, % at 9 µM; 300,000 compounds, 1.7% hits; AID 504408;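 active = mean replicate activation of at least 50% with a set share of replicates each reaching 50%; inconclusive = only one of those two conditions met; inactive = mean below 50% and too few replicates reaching it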;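 also: 0% = median of the neutral control wells and 100% = twice that signal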
# T cruzi repl – T. cruzi replication inhibition; T. cruzi beta-gal in NIH3T3, luminescence, 90 h; inhibition, % (concentration not given with the values); 300,000 compounds, 1.4% hits; AID 1885;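 active = mean inhibition across valid replicates above about 55%, limit read from the data; inconclusive = mean below that limit but half or more replicates reach it; inactive = mean below it, under half of replicates reach it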;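 also: signal also drops with host cell toxicity which is not excluded here; 0% = plate median of DMSO wells and 100% = zero luminescence signal; higher percent means less beta-gal luminescence so fewer parasites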
#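 Incubation – ≥90 h infection period, 3 h prior cell attachment · System – NIH/3T3 fibroblasts plus reporter T. cruzi · Doses – compound pinned at 50 nL/well, DMSO · Read-out basis – percent inhibition of parasite-derived β-gal signal · Signal – luminescent β-galactosidase signal after 60 min lysis · Also added – 5000 T. cruzi trypomastigotes/well · Medium – Low-serum DMEM with 2% FBS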
# GPR7 antagonist – human neuropeptides B/W receptor 1 antagonism; 290,000 compounds, 1.1% hits; GPR7-expressing cells, fluorescence antagonist assay; P48145; inhibition, % at 4.4 µM; in the data active = inhibition above about 16%, passing the limit was not always enough;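 also: cells stimulated with the agonist NPW; 0% = agonist with vehicle and 100% = vehicle without agonist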
# Target sequence (P48145 whole entry, looked up): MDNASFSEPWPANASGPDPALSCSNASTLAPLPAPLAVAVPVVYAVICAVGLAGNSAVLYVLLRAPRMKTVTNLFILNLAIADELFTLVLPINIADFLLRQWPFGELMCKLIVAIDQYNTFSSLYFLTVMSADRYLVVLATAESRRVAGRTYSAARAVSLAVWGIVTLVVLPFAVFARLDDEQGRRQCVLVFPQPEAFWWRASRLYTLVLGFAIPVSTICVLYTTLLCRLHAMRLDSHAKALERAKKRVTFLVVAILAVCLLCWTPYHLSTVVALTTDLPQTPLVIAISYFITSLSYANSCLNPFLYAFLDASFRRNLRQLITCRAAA
# Jurkat NFkB inh – lowers PMA/ionomycin-induced NF-kB signal in Jurkat cells. inhibition, % at 4 µM. PMA/ionomycin-induced NF-kB luciferase reporter, luminescence. 330,000 compounds, 0.53% hits; in the data active = inhibition above about 50%
# 697 NFkB inh – lowers PMA/ionomycin-induced NF-kB signal in 697 B cells. 697 B-cell NF-kB luciferase reporter, 16 h. inhibition, % at 4 µM. 330,000 compounds, 0.33% hits. AID 435022; in the data active = inhibition above about 35%
# The depositor's hits bear a star; ? = inconclusive; nt = no result shown. The list is not random: actives were taken first. Their share in the collection is about 4.8%.
SMILES,HSF1 inhib,HSF-1 act,T cruzi repl,GPR7 antagonist,Jurkat NFkB inh,697 NFkB inh
CC(NCC(=O)Nc1ccccc1C(=O)NC1CC1)c1cccc(C(F)(F)F)c1 (stereo not given),nt,nt,nt,nt,-15,-29
CCC(C(=O)OCC(=O)Nc1ccc(SC(F)F)cc1)c1ccccc1 (stereo not given),-2,0,58*,2,nt,nt
Nc1c([N+](=O)[O-])c(=O)oc2ccccc12,-4,-6,2,-17,0,6
Oc1ccccc1/C=N/Nc1nc2ccccc2o1,27,48,56*,-11,-22,-95
CC(C)C(OC(=O)CN1C(=O)COc2ccccc21)C(=O)NC1CCCC1 (stereo not given),-4,2,19,15,-23,-8
C/C(=N\O)c1ccc2c3c([nH]c2c1)CCCC3,61,93*,-18,-10,-36,-53
COc1ccc2c(c1)C=C(CN1CCN(Cc3ccccc3C)C(CCO)C1)CO2 (stereo not given),-2,-2,55*,-12,-4,2
Cc1ccc(C(=O)c2ccc([N+](=O)[O-])cc2)cc1C,12,21,12,-6,-12,3
COc1ccc(OC)c(C(c2nnnn2C2CCCC2)N2CCN(c3ccc(F)cc3)CC2)c1 (stereo not given),-3,-19,25,18*,-6,16
Cc1nc2c(ncn2-c2ccccc2)c(=O)n1NC(=O)CN1CCOCC1,-57*,-64,-11,-7,-8,5
CC1(C)Cc2nc3sc4c(NCCO)ncnc4c3cc2CS1,7,16,-6,-10,-18,14
Oc1cccc2ccc(Nc3ccccn3)nc12,?,-52,62*,4,25,-29
COc1cc(/C=C(\C#N)c2ccccn2)ccc1OCc1ccccc1,15,22,14,-4,nt,nt
O=C(Nc1ccc2c(c1)Cc1ccccc1-2)c1ccc(Br)o1,20,13,4,-11,-38,-20
CCCCNC(=O)C1CCCN1C(=O)Nc1cccc(OC)c1 (stereo not given),-52*,-61,-13,-4,-9,-10
Cc1cc(=O)n2[nH]c(=O)c(N=Nc3ccccc3)c2[nH]1,-64*,-74,-14,-8,14,12
Cc1ccc(S(=O)(=O)N2CCC(C(=O)N[C@@H](Cc3ccccc3)C(=O)O)CC2)cc1,-78*,-81,-11,-8,-7,5
Cc1ccc(-c2cn(S(=O)(=O)c3cccc4nsnc34)nc2N)cc1,6,2,-1,-5,-9,-11
O=C(/C=C/c1ccccc1)NC(NC(=S)Nc1cccc(Cl)c1)C(Cl)(Cl)Cl (stereo not given),7,14,59*,3,-7,-26
CSc1nc(NC(C)(C)C)nc(Oc2ccc(=O)[nH]n2)n1,27,52*,27,-7,3,-12
COC(=O)N/N=C/c1cccc(OCCSc2ccc(Cl)cc2)c1,23,57*,16,-3,6,-48
Cc1cc(NC(=O)COC(=O)c2cc([N+](=O)[O-])ccc2N2CCOCC2)ccc1Br,6,5,24,nt,28,-3
CCOc1ccc2c(c1)[N+](C)(C)C(C)(C)C=C2C,-80*,-84,-20,-9,17,-4
Cc1cnc(C(=O)Nc2cccc3cccnc23)cn1,-2,2,66*,-4,nt,nt
Cc1cc(C)nc(N2CCCC(C(=O)Nc3ccc4nc(C)c(C)nc4c3)C2)n1 (stereo not given),25,57*,4,3,-4,18
SMILES,HSF1 inhib,HSF-1 act,T cruzi repl,GPR7 antagonist,Jurkat NFkB inh,697 NFkB inh
Clc1ccccc1OCc1nnc(-c2ccccc2Br)o1,38,49,-1,8,-105,-126
Cc1ccc(OCC(=O)N(C)CC(=O)NCc2ccco2)c(Br)c1,nt,nt,nt,nt,9,14
Cn1nnnc1Sc1ncnc2scc(-c3ccc(F)cc3)c12,41,62*,-35,-8,-82,-124
CCCCn1c(=NC(=O)c2ccco2)c(C(=O)OCC)cc2c(=O)n3ccccc3nc21,0,5,22,-3,8,-17
Cc1[nH]c(C)c(S(=O)(=O)N2CCCCC2)c1C(=O)N1CCCC1,0,11,-11,-15,8,7
CCn1c(SC)nnc1C1CCCN(CC(=O)Nc2ccccc2N2CCOCC2)C1 (stereo not given),15,67*,24,-9,-16,-1
Cc1ccc(Nc2nc(-c3ccncc3)cs2)cc1,4,13,70*,6,-141,-94
Cc1ccc(OCC(=O)N/N=C\c2ccc(-c3cccc(C(=O)O)c3)o2)c(C)c1,-15,-9,-39,7,-15,-47
COc1ccc(/C=C2\SC(=S)N(CCCC(=O)N3CCN(C)CC3)C2=O)cc1,-27,-27,60*,-5,-5,5
COc1ccc(C)c2sc(NC(=O)C3=COCCO3)nc12,-69*,-76,-26,11,4,-2
O=C(CCc1nc(-c2cccs2)no1)NCc1ccc(F)cc1Cl,-85*,-88,13,-17,-15,-13
CCCc1nc2sc3ccccc3c(=O)c2c(=O)n1CCOC,-4,1,-2,-11,11,18
CCN(CC1CCCO1)C(=O)c1cc(COc2ccc(F)cc2F)on1 (stereo not given),0,5,-10,-3,-12,-3
CCCNC(=O)Cn1cnc2sc(C(=O)Nc3ccc4c(c3)OCO4)c(C)c2c1=O,3,17,6,1,-10,1
CCOc1ccc(S(=O)(=O)/N=C(/Nc2ccc(C)c(S(=O)(=O)N3CCOCC3)c2)c2ccccc2)cc1,nt,nt,nt,nt,15,4
Cc1c(C(=O)NCc2ccc3c(c2)OCO3)oc2ccc(S(=O)(=O)N3CCCCCC3)cc12,9,22,55*,-14,24,-4
O=C(CCCSc1nc2ccccc2[nH]1)NCc1ccco1,13,68*,1,-7,-2,5
O=c1cc(CSc2nnc(-c3cccs3)n2Cc2ccccc2)nc2sc3ccccc3n12,-4,0,13,30*,31,-60
